What was measured:
[1] = molecular target: T1, Sterol O-acyltransferase 1 (Rattus norvegicus, UniProt O70536); test: In vitro inhibitory concentration against Acyl coenzyme A:cholesterol acyltransferase derived from rat adrenals
T1 sequence (O70536 whole entry): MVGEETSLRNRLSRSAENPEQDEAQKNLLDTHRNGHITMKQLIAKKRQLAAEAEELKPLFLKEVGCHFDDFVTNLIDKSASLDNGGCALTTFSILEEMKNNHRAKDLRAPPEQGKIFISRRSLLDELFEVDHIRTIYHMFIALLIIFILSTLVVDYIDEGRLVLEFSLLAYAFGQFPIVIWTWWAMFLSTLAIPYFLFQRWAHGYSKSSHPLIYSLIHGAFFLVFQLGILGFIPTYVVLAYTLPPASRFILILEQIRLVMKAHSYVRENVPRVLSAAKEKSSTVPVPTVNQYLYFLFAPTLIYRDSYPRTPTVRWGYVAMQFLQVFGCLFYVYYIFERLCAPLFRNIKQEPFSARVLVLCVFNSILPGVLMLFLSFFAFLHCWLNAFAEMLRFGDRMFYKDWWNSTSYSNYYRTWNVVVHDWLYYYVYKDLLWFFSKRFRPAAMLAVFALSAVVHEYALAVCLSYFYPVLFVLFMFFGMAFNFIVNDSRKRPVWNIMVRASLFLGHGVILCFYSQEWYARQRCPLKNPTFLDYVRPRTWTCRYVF
Procedure, shortened: (§1)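 Rat adrenal homogenate in 0.2 M KH2PO4 buffer pH 7.4, 1000g supernatant (microsomal fraction) as enzyme; preincubated with BSA and test compound at graded concentrations, 37 °C 10 min, then [14C]oleoyl-CoA 0.4 µCi, 37 °C 30 min. Lipids extracted, cholesteryl ester isolated by TLC and counted. Triplicate tubes per concentration; IC50 by linear regression of means.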

[2] = molecular target: T2, Sterol O-acyltransferase 1 (Rattus norvegicus) (UniProt O70536); test: Serum hypolipidemic activity in rats; type: functional
T2 sequence (whole entry): T1 sequence (O70536 whole entry)
Procedure, shortened: (§2)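 Male CD-1 Sprague-Dawley rats, 140–150 g, fed 1% cholesterol/0.5% cholic acid diet with compound admixed at 0.01% (about 10 mg/kg/day) for 7 days. Serum and liver cholesterol measured by Technicon autoanalyzer methods; expressed as percent of control.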

[3] = molecular target: T2, Sterol O-acyltransferase 1 (Rattus norvegicus); test: Liver hypolipidemic activity in rats; type: functional; procedure, shortened: as §2
[4] = molecular target: T2, Sterol O-acyltransferase 1 (Rattus norvegicus); test: In vitro percentage inhibition against Acyl coenzyme A:cholesterol acyltransferase derived from rat adrenals; design: concentration or dose not given beside the values; details: concentration not given here
Procedure, shortened: (§3)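 Rat adrenal 1000g supernatant (microsomal ACAT) in 0.2 M KH2PO4 pH 7.4 with BSA; test compound at final 5.2 µg/mL, preincubated 37 °C 10 min; [14C]oleoyl-CoA (0.4 µCi) added, 37 °C 30 min. Cholesteryl ester separated by TLC, scintillation counted; mean percent inhibition against compound-free control.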

[5] = molecular target: T2, Sterol O-acyltransferase 1 (Rattus norvegicus); test: In vitro percentage inhibition against acyl coenzyme A:cholesterol acyltransferase derived from rat adrenals; design: concentration or dose not given beside the values; details: concentration not given here; procedure, shortened: as §3
[6] = molecular target: T1, Sterol O-acyltransferase 1; test: In vitro inhibitory concentration against acyl coenzyme A:cholesterol acyltransferase derived from rat adrenals; procedure, shortened: as §1

IC50 [1] [µM]	SS [2] [%]	LS [3] [%]	inhibition [4] [%]	inhibition [5] [%]	IC50 [6] [µM]	SMILES
	64	46		88	5.67	CCCCN(Cc1ccc2c(c1)OCO2)C(=O)Nc1ccc(C)cc1C
0.331	59	36	95			CCCCCCN(CCCCCC)C(=O)Nc1ccc(C)cc1C
	66	65		89	4.7	Cc1ccc(NC(=O)N(CCC(C)C)CCC(C)C)c(C)c1
	106	123	-6			CCCCCCCCCCCCCCCCCCN(CCCCCCCCCCCCCCCCCC)C(=O)Nc1ccc(C)cc1C
	107	121	-7			CCCCCCCCCCCCCCN(CCCCCCCCCCCCCC)C(=O)Nc1ccc(C)cc1C
	100	76		84	3.55	CCCCN(CCCC)C(=O)Nc1cc(C)cc(C)c1
	83	108		91	11.4	CCCCN(CCCC)C(=O)Nc1ccc(F)c(Cl)c1
	110	98		91	6.43	CCCCN(CCCC)C(=O)Nc1ccc(C)c(Cl)c1
0.484	56	28				CCCCCCCN(Cc1cccs1)C(=O)Nc1cc(Cl)c(Cl)cc1Cl
	71	70	90			Cc1ccc(NC(=O)N(CCC(C)CC(C)(C)C)CCC(C)CC(C)(C)C)c(C)c1 (centres undefined)
	47	22	89			CCCCCCCCN(CCCCCCCC)C(=O)Nc1ccc(C)cc1C
	130	87	9			CCCCCCCC/C=C/CCCCCCCCN(Cc1ccc(CCCC)cc1)C(=O)Nc1ccc(C)cc1C (stereo in doubt; 161)
	100	91	75			CCCCN(CCCC)C(=O)Nc1cccc(C(F)(F)F)c1
	87	93		80	4.08	CCCCN(CCCC)C(=O)Nc1cccc(Cl)c1C
	81	78		81	9.84	CCCCN(CCCC)C(=O)Nc1ccc(C)cc1C
	86	120	26			CCCCCCCCCCCCN(CCCCCCCCCCCC)C(=O)Nc1ccc(C)cc1C
	127	110	96			CCCCN(CCCC)C(=O)Nc1cc(C)ccc1C
0.721	65	15	91			CCCCCCCN(CCCCCCC)C(=O)Nc1ccc(C)cc1C
				78	4.76	CCCCN(CCCC)C(=O)Nc1cccc(C)c1
	63	100		94	9.13	CCCCc1ccc(NC(=O)N(CCCC)CCCC)cc1
	64	100	51			CCCCN(CCCC)C(=O)Nc1cccc(C(C)=O)c1
				87	10.5	CCCCN(CCCC)C(=O)Nc1ccc(Cl)c(C(F)(F)F)c1

More lines, now with the values behind:

SMILES	IC50 [1] [µM]	SS [2] [%]	LS [3] [%]	inhibition [4] [%]	inhibition [5] [%]	IC50 [6] [µM]
Cc1cc(Cl)ccc1NC(=O)N(Cc1ccccc1)Cc1ccccc1	3.37	53	26	63		
Cc1c(Cl)cccc1NC(=O)N(Cc1ccccc1)Cc1ccccc1	8.39			84		
Cc1ccc(NC(=O)N(Cc2ccccc2)Cc2ccccc2)cc1C		97	60	72		
CC(C)(C)CCN(Cc1cccs1)C(=O)Nc1ccc(F)cc1F		66	73			6.75
COc1ccc(C)cc1NC(=O)N(Cc1ccccc1)Cc1ccccc1		83	44	88		
O=C(Nc1cc(Cl)cc(Cl)c1)N(Cc1ccccc1)Cc1ccccc1	3.97			86		
CCCCN(Cc1ccccc1)C(=O)Nc1ccc(Cl)cc1C	7.65	72	62			
Cc1c(Cl)cccc1NC(=O)N(CCC(C)(C)C)Cc1cccs1		62	64			6.77
O=C(Nc1ccc(Oc2ccccc2)cc1)N(Cc1ccccc1)Cc1ccccc1		66	89		94	3.23
O=C(Nc1cccc(C(F)(F)F)c1)N(Cc1ccccc1)Cc1ccccc1	2.89			94		
CCCCN(CC(c1ccc(Cl)cc1)c1ccc(Cl)cc1)C(=O)Nc1ccc(C)cc1C		110	84	81		
CCCCc1ccc(NC(=O)N(Cc2ccccc2)Cc2ccccc2)cc1		62	87	91		
Cc1cc(C)c(NC(=O)N(Cc2ccccc2)Cc2ccccc2)cc1C	0.446	47	20	69		
CCCCN(CCCC)C(=O)Nc1cc(Cl)cc(Cl)c1		76	93		79	4.38
O=C(Nc1cccc(Cl)c1)N(Cc1ccccc1)Cc1ccccc1					94	7.75
Cc1ccc(NC(=O)N(Cc2ccccc2)Cc2ccccc2)cc1Cl	18.9	84	97	94		
CCCCCCCN(Cc1ccco1)C(=O)Nc1c(Cl)cc(Cl)cc1Cl	0.407	37	34	96		
Cc1cccc(NC(=O)N(Cc2ccccc2)Cc2ccccc2)c1C		65	51	85		
O=C(Nc1ccccc1C(F)(F)F)N(Cc1ccccc1)Cc1ccccc1		165	76	68		
O=C(NCc1ccccc1)Nc1ccccc1Cl		92	96	50		
CC(C)(C)CCN(Cc1cccs1)C(=O)Nc1c(Cl)cc(Cl)cc1Cl		58	56			0.977
O=C(Nc1ccc(Cl)cc1C(F)(F)F)N(Cc1ccccc1)Cc1ccccc1		66	57	82		
Cc1ccc(NC(=O)N(Cc2ccccc2)Cc2ccccc2)c(C)c1		52	31	90		
Cc1cc(C)c(NC(=O)N(Cc2ccccc2)Cc2ccccc2)c(C)c1	3.74	32	28	37		
CCOc1ccc(NC(=O)N(Cc2ccccc2)Cc2ccccc2)cc1					96	9.63
C#CCN(CC#C)C(=O)Nc1ccc(C)cc1C		73	93	33		
O=C(Nc1cccc(Br)c1)N(Cc1ccccc1)Cc1ccccc1		92	86		92	5.77
Cc1ccc(NC(=O)Nc2ccc(C)cc2C)c(C)c1		100	85	10		
CCCCN(Cc1ccccc1)C(=O)Nc1ccc(C)cc1		106	107	78	14	
CCCCN(CCCC)C(=O)Nc1cccc(Cl)c1		105	100		88	9.65

Source: ChEMBL document CHEMBL1124354, “Potential antiatherosclerotic agents. 6. Hypocholesterolemic trisubstituted urea analogues” (J Med Chem, 1989)
